ChEMBL document CHEMBL4765486, “Novel Nonsecosteroidal Vitamin D Receptor Modulator Combined with Gemcitabine Enhances Pancreatic Cancer Therapy through Remodeling of the Tumor Microenvironment” (J Med Chem, 2021)
Calls of active or inactive are those of the source. Unless noted, no cut-off for these calls is given here.

Assays:
DSL-6A/C1 [1] = experiment: (§1) Potentiation of gemcitabine-induced antitumor activity against luciferase-tagged rat DSL-6A/C1 cells and GFP-tagged LTC-14 cells co-inoculated in orthotropic xenograft BALB/c nude mouse model of pancreatic cancer assessed as inhibition of collagen deposition at 500 ug/kg, ip administered once every 3 days for 12 days coadministered with gemcitabine at 100 mg/kg and measured after 3 days post last dose by Masson staining based assay; assay type: functional, organism-based; conditions: dose 500.0 µg/kg, time 12.0 day
Procedure, shortened: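 In the same orthotopic co-inoculation model, mice received gemcitabine 100 mg/kg ip every 3 days plus compound 500 μg/kg ip for 12 days. Animals were sacrificed 3 days after the last dose. Pancreatic tumour sections were stained with H&E for tissue structure and with Masson's trichrome for collagen deposition, imaged at ×100.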

LTC-14 [2] = experiment: Inhibition of rat LTC-14 cells activation assessed decrease in TGF-beta1 induced Acta2 mRNA expression at 0.5 uM incubated for 24 hrs by q-PCR analysis; assay type: functional, cell-based
Procedure, shortened: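 Immortalized rat PSC line LTC-14, about 1×10^5 cells per well, was grown 24 h at 37 °C in 5% CO2. Cells then received compound (0.5 μM) plus TGF-β1 for 24 h; TGF-β1 is stated as 0.5 ng/mL in the text and 5 ng/mL in the methods. Col1a1 and Acta2 mRNA were measured by RT-qPCR. Mean ± SD versus TGF-β1 alone.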

LTC-14 [3] = experiment: Inhibition of rat LTC-14 cells activation assessed decrease in TGF-beta1 induced collagen 1 protein expression at 0.5 uM incubated for 24 hrs by Western blot analysis; assay type: functional, cell-based
Procedure, shortened: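 LTC-14 cells were treated for 24 h with compound (0.5 μM) plus TGF-β1 (0.5 ng/mL in the text, 5 ng/mL in the methods). Lysates were run on 10% SDS-PAGE, transferred to PVDF and probed with rabbit anti-collagen I, with β-actin as reference. Bands were quantified by densitometry versus TGF-β1 alone.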

LTC-14 [4] = experiment: Inhibition of rat LTC-14 cells activation assessed as inhibition of PDGFB mRNA expression at 0.5 uM treated under conditioned media of DSL-6A/C1 cells for 24 hrs by q-PCR analysis; assay type: functional, cell-based
Procedure, shortened: (§2)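 LTC-14 PSCs were exposed for 24 h to conditioned medium from rat DSL-6A/C1 cancer cells containing compound at 0.5 μM. Pdgfa, Pdgfb, Fgf2, Hgf and Periodin mRNA were quantified by RT-qPCR. Three repeats, mean ± SD versus CM alone.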

LTC-14 [5] = experiment: Inhibition of rat LTC-14 cells activation assessed as inhibition of Fgf mRNA expression at 0.5 uM treated under conditioned media of DSL-6A/C1 cells for 24 hrs by q-PCR analysis; assay type: functional, cell-based; procedure, shortened: as §2
LTC-14 [6] = experiment: Inhibition of rat LTC-14 cells activation assessed as inhibition of Hgf mRNA expression at 0.5 uM treated under conditioned media of DSL-6A/C1 cells for 24 hrs by q-PCR analysis; assay type: functional, cell-based; procedure, shortened: as §2
LTC-14 [7] = experiment: Inhibition of rat LTC-14 cells activation assessed as inhibition of Periodin-mRNA expression at 0.5 uM treated under conditioned media of DSL-6A/C1 cells for 24 hrs by q-PCR analysis; assay type: functional, cell-based; procedure, shortened: as §2
DSL-6A/C1 [8] = experiment: Antiproliferative activity against rat DSL-6A/C1 cells assessed as reduction in cell viability at 0.5 uM incubated for 24 hrs compound treated LTC-14-CM cells by MTT assay; assay type: functional, cell-based
Procedure, shortened: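 LTC-14 PSCs were pretreated with compound for 24 h. Their collected supernatant was used to culture DSL-6A/C1 cells, and proliferation was read by MTT: 4 h incubation with MTT (5 mg/mL stock), absorbance at 570 nm. Run in triplicate, compared with untreated PSC-CM.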

[9] = target: T1, Vitamin D3 receptor (Homo sapiens) (UniProt P11473); experiment: Agonist activity at VDR (unknown origin) expressed in HEK293 cells co-transfected with pGL4.27-SPP3-Luc and CMV-hRXRalpha and pCMX-Renilla plasmids after 24 hrs by dual luciferase reporter gene assay; assay type: cell-based; conditions: filed as agonist, dose 0.0001-1 µM
T1 sequence (whole entry): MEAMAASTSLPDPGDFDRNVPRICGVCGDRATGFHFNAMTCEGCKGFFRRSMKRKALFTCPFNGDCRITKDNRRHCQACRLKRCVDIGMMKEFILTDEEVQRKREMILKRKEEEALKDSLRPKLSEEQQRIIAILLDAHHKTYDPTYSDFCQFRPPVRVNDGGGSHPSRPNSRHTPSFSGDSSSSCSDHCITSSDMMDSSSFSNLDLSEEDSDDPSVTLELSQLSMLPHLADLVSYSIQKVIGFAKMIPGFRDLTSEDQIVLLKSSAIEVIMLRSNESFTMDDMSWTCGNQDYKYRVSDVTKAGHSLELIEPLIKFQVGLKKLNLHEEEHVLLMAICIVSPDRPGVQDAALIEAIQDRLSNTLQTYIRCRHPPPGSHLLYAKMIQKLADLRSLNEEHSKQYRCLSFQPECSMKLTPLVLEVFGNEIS
Procedure, shortened: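 HEK293 cells in 48-well plates were transfected per well with 40 ng TK-Spp×3-LUC reporter, 20 ng pCMX-Renilla, 30 ng pENTER-CMV-hRXRα and 100 ng pCMX-VDR using Lipofectamine 2000. Compounds were added 8 h post-transfection, and dual-luciferase activity was read 24 h later. Firefly signal was normalised to Renilla. The experiment was run three times.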

DSL-6A/C1 [10] = experiment: as §1, with “reduction in tumor volume” for “inhibition of collagen deposition”, “IVIS optical imaging analysis” for “Masson staining based assay”; assay type: functional, organism-based; conditions: dose 500.0 µg/kg, time 12.0 day
Procedure, shortened: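 DSL-6A/C1-luci and LTC-14-GFP cells were co-inoculated orthotopically into the pancreas of nude mice, n=5 per group. Treatment began 7 days after grafting (methods) or 14 days (text). Gemcitabine 100 mg/kg ip every 3 days, alone or with compound 500 μg/kg or calcipotriol 60 μg/kg in ethanol/polyoxyethylene castor oil/saline (1:1:18), for 12 days. Tumour growth was followed by bioluminescence imaging.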

Mus musculus = experiment: Inhibition of GFP-tagged rat LTC-14 cells activation in BALB/c nude mouse xenografted along with luciferase-tagged DSL-6A/C1-Luc cells assessed as reduction in alpha-smooth muscle actin expression in tumor at 500 ug/kg, ip administered once every 3 days for 12 days coadministered with gemcitabine at 100 mg/kg by DAPI staining based laser confocal scanning microscopy; assay type: functional, organism-based; conditions: dose 500.0 µg/kg, time 12.0 day
Procedure, shortened: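 Tumours were taken from orthotopic co-inoculated nude mice given gemcitabine 100 mg/kg plus compound (500 μg/kg) or calcipotriol (60 μg/kg) ip for 12 days. Sections were fixed in 4% PFA, permeabilised with 0.5% Triton X-100 and blocked in 5% BSA. They were incubated with anti-α-SMA overnight at 4 °C, then an Alexa Fluor 594 secondary for 1 h at 37 °C, DAPI-counterstained and imaged by confocal microscopy.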

[11] = Toxicity in orthotropic xenograft BALB/c nude mouse model of pancreatic cancer co-inoculated with rat DSL-6A/C1-Luc cells and LTC-14-GFP cells assessed as hypercalcemia at 500 ug/kg, ip administered once every 3 days for 12 days coadministered with gemcitabine at 100 mg/kg and measured after 3 days post last dose; assay type: organism-based; conditions: in vivo, 0.5 mg/kg, 288 h, dose 500 µg/kg, time 12 day
Procedure, shortened: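 Orthotopic DSL-6A/C1-luci/LTC-14-GFP nude mice received gemcitabine 100 mg/kg plus compound 500 μg/kg ip for 12 days. They were sacrificed 3 days after the final dose, and serum was collected for biochemical analysis to assess hypercalcemia.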

SMILES: CCn1cc(C(CC)(CC)c2ccc(OCC(C)O)c(C)c2)cc1C(=O)NCCN1CCN(C)CC1 (configuration not stated)
- Activity (DSL-6A/C1 [1]): Active
- inhibition (LTC-14 [2]): Active
- inhibition (LTC-14 [3]): Active
- inhibition (LTC-14 [4]): Active
- inhibition (LTC-14 [5]): Active
- inhibition (LTC-14 [6]): Active
- inhibition (LTC-14 [7]): Active
- Activity (DSL-6A/C1 [8]): Active
- Activity [9]: Dose-dependent effect
- TGI (DSL-6A/C1 [10]): Active
- inhibition (Mus musculus): Active
- Activity [11]: Non-Toxic
